Results pooled from the literature.
Compare with care: the assays were run in different laboratories.
CDK16: Cyclin-dependent kinase 16 (CDK16, Homo sapiens, UniProt Q00536)
CDK16 with cyclin Y: Cyclin-dependent kinase 16, with cyclin Y (CDK16, Homo sapiens, UniProt Q00536)

`Cc1ccc(NC(=O)c2ccnc(C(F)(F)F)c2)cc1-c1cc(OCCO)nc(N2CCOCC2)c1` gave a remaining binding of 100% (CDK16; binding; 1 µM).
For `C=CC(=O)N1CCC[C@@H](n2nc(-c3ccc(Oc4ccccc4)cc3)c3c(N)ncnc32)C1`, the inhibition was 10% (CDK16; enzyme activity, inhibitor; 1 µM).
With `COc1ccc2[nH]c3c4[nH]c5ccc(OC)cc5c4c4c(c3c2c1)C(=O)NC4=O` the remaining binding was 99% (CDK16; binding; 1 µM).
The remaining binding of `COc1ccc2oc(-c3ccc4nc(N)oc4c3)c/c(=N\c3ccccc3NC(=O)CCN)c2c1` is reported as 107% (CDK16 with cyclin Y; binding; 1 µM).
The remaining binding of `N#Cc1ccc(NC(=O)Nc2ccccc2)cc1` is reported as 68% (CDK16; cell-free assay, competition with immobilised ligand; 25 µM).
`CO[C@@H]1[C@H](N(C)C(=O)c2ccccc2)C[C@H]2O[C@]1(C)n1c3ccccc3c3c4c(c5c6ccccc6n2c5c31)C(=O)NC4` has an inhibition of 5% (CDK16; enzyme activity, inhibitor; 1 µM).
For `CC(C)S(=O)(=O)c1ccc2nccc(Nc3ccc4sc(C5CCCC5)nc4c3)c2c1`, the activity vs control was 106% (CDK16 with cyclin Y; enzyme activity, inhibitor; 1 µM).
With `CCCCC(=O)Nc1ccc(-c2ccc3ncn(CCC)c(=O)c3c2)cn1` the remaining binding was 90% (CDK16; binding, competition with immobilised ligand; 0.5 µM).
For `Cc1cc(O)c(-c2ccc([C@@H](C)CN(C)C)cc2)c2c1[nH]c(=O)c1sccc12`, the inhibition was -12.9% (CDK16; enzyme activity, inhibitor; 0.1 µM).
